Screening results from PubChem.
An excerpt weighted towards active compounds, which were near 5.8% of everything screened.
KDM4C inh: inhibitors of GASC-1 (KDM4C) histone demethylase, primary screen, biochemical, single concentration HTS; inhibition, % at 12.5 µM; Lysine-specific demethylase 4C (Homo sapiens), Q9H3R0; AID 720574, 2013; GST-KDM4C 2-372, H3K9me3 peptide, LANCE TR-FRET; actives 0.15% (n = 96,000);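 active = mean replicate inhibition above about 25%, with at least 55% of replicates also reaching it, limit read from the data, passing the limit was not always enough; inconclusive = only one of those two conditions met; inactive = neither condition met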
Target sequence (Q9H3R0 2-372 limits assumed): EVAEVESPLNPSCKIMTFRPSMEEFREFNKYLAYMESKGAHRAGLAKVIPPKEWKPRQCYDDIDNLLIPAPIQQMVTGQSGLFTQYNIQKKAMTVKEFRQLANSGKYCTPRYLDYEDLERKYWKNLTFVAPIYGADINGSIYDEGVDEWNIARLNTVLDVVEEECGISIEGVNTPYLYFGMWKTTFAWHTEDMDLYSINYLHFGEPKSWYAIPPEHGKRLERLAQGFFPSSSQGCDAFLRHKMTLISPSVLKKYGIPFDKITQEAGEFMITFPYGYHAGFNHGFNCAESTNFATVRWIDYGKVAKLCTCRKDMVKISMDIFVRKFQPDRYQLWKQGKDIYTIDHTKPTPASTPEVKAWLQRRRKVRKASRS
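Test system: N-terminal GST-fused human GASC-1 (KDM4C) fragment, residues 2-372; quantity: GASC-1 enzyme at 10 nM final in reaction; dosing: single dose; schedule: 30 min demethylation and 1 h detection at room temperature; signal: LANCE TR-FRET, excitation 340 nm, emissions 618 and 671 nm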
Pf Dd2 growth: P. falciparum Dd2 growth inhibitors, primary screen, SYBR Green fluorescence, single dose replicates; 72 h; active compounds read low; activity change, % at 10 µM; actives 2.3% (n = 94,000); in the data active = activity change below about -80%; inconclusive = no clear call, values can overlap the other calls
IDH1 mut inh: inhibitors of IDH1 R132H reductase, primary screen, biochemical, plate reader, single point. actives 0.18% (n = 70,000). diaphorase/resazurin fluorescence, 60 min. AID 624101, 2012. inhibition, % at 10 µM. Isocitrate dehydrogenase [NADP] cytoplasmic (Homo sapiens), O75874; in the data active = inhibition above about 34%; inconclusive = no clear call, values can overlap the other calls; inactive = below about 11%;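 note: 0% = DMSO and 100% = no enzyme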
Tcruzi prolif: T. cruzi intracellular proliferation inhibitors, primary screen, cell-based, beta-gal Tulahuen parasites, NIH3T3 host, luminescence; T. cruzi beta-gal in NIH3T3, GalScreen luminescence, 90 h; inhibition, % at 8.34 µM; AID 624255, 2012; actives 5.9% (n = 77,000);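 active = mean inhibition above about 93%, with at least 55% of replicates each passing it, limit read from the data, passing the limit was not always enough; inconclusive = only one of those two conditions holds; inactive = neither condition holds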
* hit, by the source's call; ? = inconclusive; / = no result shown.

SMILES | KDM4C inh | Pf Dd2 growth | IDH1 mut inh | Tcruzi prolif
C=CCN1C(=O)[C@@]2(O[C@@H](CCn3cc(CCO)nn3)[C@H]([Si](C)(C)c3ccc(OC)cc3)[C@H]2C)c2cc(NC(=O)c3ccc(OC)cc3)ccc21 | / | / | 65.6* | /
COc1ccc(NC(=O)Nc2cccc3c2O[C@H](CN(C)C(=O)Nc2ccccc2)[C@@H](C)CN([C@H](C)CO)C3=O)cc1 | 0.1 | -3.9 | 0.2 | -15.4
CCCc1cn(CC[C@@H]2CC[C@@H](NS(=O)(=O)c3ccc(-c4ccccc4)cc3)[C@@H](CO)O2)nn1 | -0.9 | -91.4* | -0.4 | 65.9
C[C@H](CO)N1C[C@H](C)[C@H](CN(C)C(=O)C2CC2)Oc2cc(C#Cc3ccccc3)ccc2S1(=O)=O | -2.9 | -91.8* | -1.4 | 89.1
COc1ccc(C(=O)Nc2ccc3c(c2)OC[C@@H](C)NC[C@H](C)[C@H](OC)CN(C)C3=O)cc1 | 0.5 | -15.6 | -0.1 | -6.3
C[C@@H]1CN([C@@H](C)CO)C(=O)c2cc(NC(=O)c3ccncc3)ccc2O[C@@H](C)CCCCO[C@@H]1CN(C)C(=O)Nc1cccc2ccccc12 | 2.9 | -84.0* | -1.1 | 53.4
CCS(=O)(=O)N1CCC2(CC1)CN(C(=O)Nc1cccc(F)c1)[C@H](CO)c1c2c2ccc(OC)cc2n1C | -1.3 | -88.0* | / | /
O=S(=O)(N[C@H]1CC[C@H](CCn2cc(Cc3ccccc3)nn2)O[C@H]1CO)c1ccccc1F | 34.1* | -17.1 | 0.6 | 1.2
CO[C@@H]1CN(C)C(=O)c2ccc(NC(=O)c3nc4ccccc4s3)cc2OC[C@H](C)N(Cc2cccnc2)C[C@H]1C | -3.0 | -52.6 | / | 69.3
Cc1cccc(-c2ccc(C3[C@@H]4CN(Cc5ccccc5F)C[C@H]3N4)cc2)c1 (some centres not stated) | 0.7 | 7.3 | / | /
CN1c2ccc(-c3ccccc3F)cc2[C@H]2[C@H](CCN2C(=O)Cc2ccccn2)[C@@H]1CO | 3.4 | -15.8 | / | 87.7
COc1cccc(S(=O)(=O)N2C[C@@H](O)COC[C@@H]3O[C@@H](CC(=O)N4CCOCC4)CC[C@H]32)c1 | 1.5 | 4.5 | / | 8.0
COc1ccc2c3c(n(C)c2c1)[C@@H](CO)N(C(=O)C1CCCC1)CC31CN(C(=O)Nc2cccc(F)c2)C1 | -2.1 | -88.2* | / | /
C[C@H]1CN([C@@H](C)CO)C(=O)Cc2cc(NC(=O)CCC(F)(F)F)ccc2O[C@H]1CN(C)S(C)(=O)=O | 2.9 | -87.3* | -0.7 | -1.0
CCS(=O)(=O)N1CC2(C1)CN(S(=O)(=O)c1cccc(OC)c1)[C@@H](CO)c1[nH]c3cc(OC)ccc3c12 | -0.6 | -84.2* | / | /
COCC(=O)N1CCCCN2[C@@H](CO)[C@@H](c3ccc(C#Cc4ccc(OC)cc4)cc3)[C@@H]2C1 | -1.3 | -48.5 | / | 70.9
COc1ccc(S(=O)(=O)N(C)C[C@@H]2OCCCC[C@@H](C)Oc3ccc(NS(=O)(=O)c4ccc(F)cc4)cc3C(=O)N([C@H](C)CO)C[C@@H]2C)cc1 | -1.2 | -24.9 | / | 53.3
O=S(=O)(N[C@H]1CC[C@@H](CCn2cc(C3(O)CCCC3)nn2)O[C@@H]1CO)c1ccc(F)cc1 | 35.9* | -6.3 | 8.2 | -52.0
COCC#Cc1ccc2c(c1)O[C@@H](CN(C)C(=O)CN(C)C)[C@H](C)CN([C@@H](C)CO)S2(=O)=O | 0.8 | 9.7 | 0.2 | -38.3
C[C@@H]1CCCCO[C@H](CN(C)C(=O)Nc2ccc(C(F)(F)F)cc2)[C@@H](C)CN([C@H](C)CO)C(=O)c2cc(NC(=O)c3ccncc3)ccc2O1 | / | -26.4 | / | 46.3
COc1ccc(CN(C)C[C@H]2Oc3c(NC(=O)c4ccc(-c5nccs5)cc4)cccc3C(=O)N([C@@H](C)CO)C[C@H]2C)cc1 | -1.1 | -81.8* | -7.9 | /
CN1C(=O)c2cc(NC(=O)Cc3cccs3)ccc2OC[C@@H]2O[C@H](CC(=O)N[C@H]3CCN(Cc4ccccc4)C3)CC[C@H]21 | -0.4 | / | / | -63.5
O=C(c1ccccn1)N1CC(=O)N2[C@@H](CO)[C@@H](c3ccc(C#CCc4ccccc4)cc3)[C@@H]2C1 | 0.2 | -49.2 | / | /
COc1ccc2c3c(n(C)c2c1)[C@H](CO)NCC31CCN(Cc2ccc(F)cc2)CC1 | / | -83.1* | / | /
C[C@H](CO)N1C[C@H](C)[C@H](CN(C)CC2CC2)Oc2ccc(NC(=O)Nc3ccccc3)cc2CC1=O | -3.4 | -89.1* | 0.8 | -26.5
SMILES | KDM4C inh | Pf Dd2 growth | IDH1 mut inh | Tcruzi prolif
C[C@@H]1CN([C@@H](C)CO)C(=O)c2cccc(NC(=O)Nc3ccccc3)c2O[C@@H]1CN(C)C(=O)Nc1ccccc1 | 0.3 | -91.4* | / | 59.0
COc1ccc(S(=O)(=O)N2CC3(CN(C(=O)CN(C)C)[C@H](CO)c4c3c3ccc(OC)cc3n4C)C2)cc1 | -0.5 | -84.1* | / | /
C[C@@H]1CN([C@@H](C)CO)C(=O)c2cc(NC(=O)Cc3ccccc3)ccc2O[C@@H](C)CCCCO[C@@H]1CN(C)S(=O)(=O)c1ccc(F)cc1 | -1.0 | -86.7* | -0.2 | 53.7
COc1ccc(S(=O)(=O)N(C)C[C@@H]2OCCCC[C@@H](C)Oc3ccc(NC(=O)Nc4ccc5c(c4)OCO5)cc3C(=O)N([C@@H](C)CO)C[C@@H]2C)cc1 | 1.0 | -88.2* | / | 75.3
Cc1nnc(SCC(=O)Nc2ccc([N+](=O)[O-])cc2O)s1 | / | / | 0.1 | /
COc1cccc(S(=O)(=O)N[C@H]2CC[C@@H](CCn3cc(-c4ccccn4)nn3)O[C@H]2CO)c1 | -1.2 | -10.2 | -0.1 | 18.5
CCCN(C)C[C@H]1Oc2cc(C#Cc3cccnc3)ccc2S(=O)(=O)N([C@H](C)CO)C[C@H]1C | -2.1 | -88.9* | 0.0 | 40.9
CN(C)CC#Cc1ccc([C@@H]2[C@H](CO)N3C(=O)CN(C(=O)c4cccc(F)c4)C[C@@H]23)cc1 | 3.1 | -14.8 | / | /
COc1ccc(S(=O)(=O)N(C)C[C@H]2OCCCC[C@H](C)Oc3ccc(NS(=O)(=O)c4ccc(C)cc4)cc3C(=O)N([C@@H](C)CO)C[C@H]2C)cc1 | -3.6 | -82.3* | 2.5 | 81.6
C[C@H]1CN([C@@H](C)CO)C(=O)c2cccc(NC(=O)C3CCCCC3)c2O[C@H]1CN(C)Cc1ccc(C(=O)Nc2ccccc2N)cc1 | -1.4 | -69.2 | / | 79.5
CCS(=O)(=O)NCC[C@@H]1CC[C@H](NS(=O)(=O)c2cccc(Cl)c2)[C@H](CO)O1 | -0.5 | -6.5 | -0.3 | 18.8
COc1ccc(S(=O)(=O)Nc2ccc3c(c2)CC(=O)N([C@H](C)CO)C[C@H](C)[C@@H](CN(C)S(=O)(=O)c2ccccc2)O3)cc1 | -0.2 | -47.1 | -12.9 | -3.8
CC=Cc1ccc2n(c1=O)C[C@H]1[C@H](CO)[C@@H](C(=O)NCCC)N(C(=O)c3cccnc3)[C@@H]21 (mixture of isomers) | -0.7 | 28.9 | / | /
C[C@@H]1CN([C@H](C)CO)C(=O)c2cc(NC(=O)NC3CCCCC3)ccc2O[C@@H](C)CCCCO[C@@H]1CN(C)C(=O)Nc1ccccc1 | -0.2 | -81.1* | / | 33.1
